Test results as given in ChEMBL document CHEMBL5543129, “Peptide Inhibitor Targeting the Extraterminal Domain in BRD4 Potently Suppresses Breast Cancer Both In Vitro and In Vivo” (J Med Chem, 2024).
The source made the active and inactive calls. No cut-off for these calls is given here. Square brackets hold non-standard residues; d marks the D form. Peptide text beside a SMILES is read from it. Hyp = O=C(O)[C@@H]1C[C@@H](O)CN1; Ahx = NCCCCCC(=O)O

Columns and labels:
MCF7 [1] = assay: Inhibition of colony formation in human MCF7 cells at 10 uM incubated for 2 weeks by crystal violet staining based assay; assay type: functional, cell-based
How it was run: (§1)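 Cells are seeded at 1 × 10^3/well and treated with peptide (10 μM) for 2 weeks, alone or with JQ1 5 μM, iJMJD6 10 μM, ICI 2.5 μM, or tamoxifen 3 μM (tamoxifen-resistant lines). Colonies are stained with crystal violet, dissolved in 10% acetic acid, and read at 590 nm. Three biological repeats.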

BT-549 = assay: Inhibition of colony formation in human BT-549 cells at 10 uM incubated for 2 weeks by crystal violet staining based assay; assay type: functional, cell-based; how it was run: as §1
[2] = Downregulation of c-Myc protein expression in human MCF7 cells assessed as fold change in remaining c-Myc level at 10 uM incubated for 24 hrs by immunoblotting analysis (reference value: 1); assay type: functional
How it was run: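 Cells (MCF7 or MDA-MB-231 in DMEM, 10% FBS, 37 °C, 5% CO2) are treated with peptide for 24 h. Lysates are taken in Tris/NaCl/EDTA/1% Triton buffer and run on 10% SDS-PAGE. Immunoblots are normalised to β-actin loading control; three repeats.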

[3] = Downregulation of […] protein expression in human MDA-MB-231 cells assessed as fold change in […] at 10 uM incubated for 24 hrs by immunoblotting analysis (reference value: 1); assay type: functional
How it was run: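 Cells treated with peptide (10 μM) for 24 h. Lysates in Tris/NaCl/EDTA/1% Triton X-100, run on 10% SDS-PAGE and immunoblotted with ECL detection. β-actin as loading control. Three repeats, quantified against untreated cells.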

Mus musculus = assay: Downregulation of N-myc mRNA expression in BALB/c mouse tumor xenografted with human MDA-MB-231 cells at 25 mg/kg, ip administered every 2 days by RT-qPCR analysis; assay type: functional, organism-based
MCF7 [4] = assay: Inhibition of cell migration in human MCF7 cells at 10 uM incubated for 24 hrs in presence of 5 uM JQ1 by inverted microscopic assay; assay type: functional, cell-based
How it was run: (§2)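 Cells are seeded at 5 × 10^5/well and scratched at 80–90% confluence. They are kept in serum-free medium with peptide (10 μM); partner agents are JQ1 5 μM, iJMJD6 10 μM, or ICI 2.5 μM. Wound area is imaged by inverted microscope at 0 and 12 or 24 h. Wound closure % = (A0−A1)/A0 × 100. Three biological repeats.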

MCF7 [5] = assay: Inhibition of cell migration in human MCF7 cells at 10 uM incubated for 24 hrs by inverted microscopic assay; assay type: functional, cell-based; how it was run: as §2
[6] = Toxicity in BALB/c mouse xenografted with human […] cells assessed as change body weight at 12.5 mg/kg, ip administered every 2 days in presence of 50 mg/kg JQ1; assay type: organism-based; conditions: in vivo, 48 h
How it was run: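 Female BALB/c nude mice (4–6 weeks) carried sc MDA-MB-231 xenografts (5 × 10^6 cells) and were randomized at about 50 mm3. Peptide (12.5 mg/kg ip in saline) and JQ1 (50 mg/kg ip, DMSO/10% HPBCD 1:10) were given every 2 days, alone or combined. Body weight was recorded, and heart, liver, spleen, lung and kidney morphology and weight were assessed.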

[7] = Toxicity in BALB/c mouse xenografted with human MCF7 cells assessed as change in spleen morphology at 12.5 mg/kg, ip administered every 2 days in presence of 50 mg/kg JQ1; assay type: organism-based; conditions: in vivo, 48 h
T47D [8] = assay: Antiproliferative activity against human T47D cells at 10 uM incubated for 1 week in presence of JMJD6 inhibitor by CellTiter 96 Aqueous One Solution based assay; assay type: functional, cell-based; conditions: time 1.0 weeks
T47D [9] = assay: Inhibition of cell migration in human T47D cells at 10 uM incubated for 24 hrs in presence of JMJD6 inhibitor by inverted microscopic analysis; assay type: functional, cell-based; how it was run: as §2
[10] = Toxicity in BALB/c mouse xenografted with human MCF7 cells assessed as change in lung at 12.5 mg/kg, ip administered every 2 days in presence of 12.5 mg/kg JMJD6 inhibitor; assay type: organism-based; conditions: in vivo, 48 h
How it was run: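 Female BALB/c nude mice carried MCF7 xenografts (5 × 10^6 cells sc, E2 10–2 M brushed every 2 days) and were randomized at about 50 mm3. Peptide was given at 12.5 mg/kg ip every 2 days, and iJMJD6 (DMSO/PBS 1:20) at 12.5 mg/kg ip every other day, alone or combined. Body and organ weights were recorded.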

MCF7 [11] = assay: Antiproliferative activity against human MCF7 cells at 10 uM incubated for 1 week in presence of fulvestrant by CellTiter 96 Aqueous One Solution based assay; assay type: functional, cell-based; conditions: time 1.0 weeks
How it was run: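 Cells seeded at 2 × 10^3/well and treated with peptide (10 μM) alone or combined with JQ1 (5 μM), iJMJD6 (10 μM) or ICI (2.5 μM), as the line states. Viability read by MTS reagent, 1 h at 37 °C, A490. Three biological repeats.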

MCF7 [12] = assay: Inhibition of colony formation in human MCF7 cells at 10 uM incubated for 2 weeks in presence of fulvestrant by crystal violet staining based assay; assay type: functional, cell-based; how it was run: as §1
MCF7 [13] = assay: Inhibition of cell migration in human MCF7 cells at 10 uM incubated for 24 hrs in presence of fulvestrant by inverted microscopic analysis; assay type: functional, cell-based; how it was run: as §2
MCF7 [14] = assay: Antitumor activity against human MCF7 cells xenografted in BALB/c nude mouse assessed as reduction in tumor volume at 12.5 mg/kg, ip administered every 2 days in presence of 2.5 mg/kg fulvestrant; assay type: functional, organism-based
How it was run: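 MCF7 xenografts in female BALB/c nude mice on E2 (10^-2 M, every 2 days), randomised at ~50 mm3. Peptide 12.5 mg/kg ip every 2 days with fulvestrant 2.5 mg/kg sc (DMSO/corn oil 1:10) every 6 days. Caliper volume (1/2 × L × W²); tumours weighed at the end.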

MCF7 [15] = assay: Antiproliferative activity against human MCF7 cells at 10 uM incubated for 1 week in presence of tamoxifen by CellTiter 96 Aqueous One Solution based assay; assay type: functional, cell-based; conditions: time 1.0 weeks
How it was run: (§3)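 Tamoxifen-resistant MCF7 or T47D cells treated with peptide (10 μM) or tamoxifen (3 μM), alone or combined. Viability read by MTS reagent, 1 h at 37 °C, A490.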

MCF7 [16] = assay: Inhibition of colony formation in human MCF7 cells at 10 uM incubated for 2 weeks in presence of tamoxifen by crystal violet staining based assay; assay type: functional, cell-based; how it was run: as §1
T47D [17] = assay: Antiproliferative activity against human T47D cells at 10 uM incubated for 1 week in presence of tamoxifen by CellTiter 96 Aqueous One Solution based assay; assay type: functional, cell-based; conditions: time 1.0 weeks; how it was run: as §3
[18] = Downregulation of JMJD6 protein expression in BALB/c mouse tumor xenografted with human MCF7 cells assessed as fold change in remaining JMJD6 level at 25 mg/kg, ip administered every 2 days by immunoblotting analysis; assay type: functional
How it was run: (§4)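 Tumours taken from xenograft mice dosed with peptide at 25 mg/kg ip every 2 days. […] Three repeats.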

[19] = Downregulation of BRD4 protein expression in BALB/c mouse tumor xenografted with human MDA-MB-231 cells assessed as fold change in remaining BRD4 level at 25 mg/kg, ip administered every 2 days by immunoblotting analysis; assay type: functional; how it was run: as §4
[20] = Downregulation of JMJD6 protein expression in BALB/c mouse tumor xenografted with human MDA-MB-231 cells assessed as fold change in remaining JMJD6 level at 25 mg/kg, ip administered every 2 days by immunoblotting analysis; assay type: functional; how it was run: as §4

Molecule	inhibition (MCF7 [1])	inhibition (BT-549)	fold change (FC) [2]	fold change (FC) [3]	Activity (Mus musculus)	inhibition (MCF7 [4])	inhibition (MCF7 [5])	Activity [6]	Activity [7]	Activity (T47D [8])	inhibition (T47D [9])	Activity [10]	Activity (MCF7 [11])	inhibition (MCF7 [12])	inhibition (MCF7 [13])	Activity (MCF7 [14])	Activity (MCF7 [15])	inhibition (MCF7 [16])	Activity (T47D [17])	fold change (FC) [18]	also measured
CC[C@H](C)[C@H](NC(=O)[C@H](Cc1ccc(O)cc1)NC(=O)[C@@H]1C[C@@H](O)CN1C(=O)[C@H](C)NC(=O)[C@@H](NC(=O)CCCCCNC(=O)[C@H](CCC(=O)O)NC(=O)CNC(=O)[C@H](CS)NC(=O)[C@H](CCCCN)NC(=O)[C@H](Cc1ccccc1)NC(=O)[C@H](CCCCN)NC(=O)[C@H](CCC(N)=O)NC(=O)[C@H](CC(N)=O)NC(=O)[C@H](CCCNC(=N)N)NC(=O)[C@H](CCCNC(=N)N)NC(=O)[C@H](CCCNC(=N)N)NC(=O)[C@H](CCCNC(=N)N)NC(=O)[C@H](CCC(N)=O)NC(=O)[C@H](CCCNC(=N)N)NC(=O)[C@H](CCCNC(=N)N)NC(=O)[C@H](CCCCN)NC(=O)[C@H](CCCCN)NC(=O)[C@H](CCCNC(=N)N)NC(=O)CNC(=O)[C@@H](N)Cc1ccc(O)cc1)[C@@H](C)CC)C(=O)O (H-YGRKKRRQRRRRNQKFKCGE[Ahx]IA[Hyp]YI-OH)	Active	Active	0.72	0.68	Active	Active	Active	Non-Toxic	Non-Toxic	Active	Active	Non-Toxic	Active	Active	Active	Active	Active	Active	Active	0.4	fold change (FC) [19]: 0.15; fold change (FC) [20]: 0.48
H-YGRKKRRQRRRRNQKFKCGE-OH	Active	Active	0.69	0.72	Active	Active	Active	Non-Toxic	Non-Toxic	Active	Active	Non-Toxic	Active	Active	Active	Active	Active	Active	Active	0.71	fold change (FC) [19]: 0.63; fold change (FC) [20]: 0.98
